SMILES strings stand for the structures.

This experiment has as its target T1, OR2H2 (Homo sapiens) (UniProt O95918).
T1 sequence (whole entry): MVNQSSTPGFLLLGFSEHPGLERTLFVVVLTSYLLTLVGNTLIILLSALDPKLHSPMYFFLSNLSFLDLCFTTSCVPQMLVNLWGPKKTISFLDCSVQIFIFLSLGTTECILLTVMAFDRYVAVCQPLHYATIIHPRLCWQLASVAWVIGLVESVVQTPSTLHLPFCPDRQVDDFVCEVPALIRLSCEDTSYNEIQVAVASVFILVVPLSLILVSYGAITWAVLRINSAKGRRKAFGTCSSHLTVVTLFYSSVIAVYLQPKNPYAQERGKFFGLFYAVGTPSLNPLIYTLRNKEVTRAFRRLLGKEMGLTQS
As to conditions: stereoisomer not certain. The procedure, abridged: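 Assay methods differ from source to source, frequently being transient luciferase assays in mammalian cell lines. For each receptor–molecule pair, the label responsive (active) applies when the original authors judged the measured signal statistically different from baseline, and non-responsive (inactive) applies otherwise.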
On to `CCCCCCCCO`, for which the “odorant receptor agonist call” value is “inactive”.
For the compound `CC(C)=CCCC(C)CC=O` (stereo not drawn), the “odorant receptor agonist call” value was “active”.
Take `CCCCCCCC(=O)[O-].[H+]`: the “odorant receptor agonist call” value was “inactive”.
As for `CCCCCCCCCCCC=O`, the “odorant receptor agonist call” value is “inactive”.
Regarding `CCCC=CC=CC=O`, the “odorant receptor agonist call” value was “active”.
`CC(C=O)=CCC(C)CC(C)C` (stereo not drawn): the “odorant receptor agonist call” value was “inactive”.
Take `CCCCCC=CC=O`: the “odorant receptor agonist call” value was “active”.
For `CCCCCC=O`, the “odorant receptor agonist call” value is “inactive”.

These data come from the M2OR odorant receptor database.
